{"source": "paper PMC4948641", "about": "(ChemMedChem, 2015)", "key": {"[1]": {"tested_on": "HeLa cells", "assay": "oxygen-consumption rate of intact HeLa cells", "assay_type": "cell-based, human", "conditions": "≤ 10 μM"}, "[2]": {"tested_on": "HeLa cells", "assay": "HeLa cell proliferation after 24-hour treatment", "assay_type": "cell-based, human", "conditions": "≤ 10 μM", "procedure,_shortened": "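HeLa cells were treated with the test compound at the indicated concentrations for 24 hours, and proliferation was then assessed. Values are the average ± SEM of ≥4 experiments.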"}, "[3]": {"assay": "aqueous stability", "assay_type": "physicochemical"}, "[4]": {"assay": "plasma protein binding, mouse", "assay_type": "in vitro ADME"}, "[5]": {"tested_on": "mitochondrial permeability transition pore (PTP)", "assay": "Ca2+ retention capacity", "assay_type": "biochemical", "conditions": "isolated mouse liver mitochondria", "procedure,_shortened": "(§1)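 Isolated mouse liver mitochondria from wild-type or CyPD-knockout mice were used. Ca2+ retention capacity was taken as the amount of Ca2+ needed to open the pore. Mitochondria were treated across a concentration range of test compound or solvent, and results were expressed as the compound-to-solvent CRC ratio. Values are the average ± SEM of ≥4 experiments.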"}, "[6]": {"tested_on": "mitochondrial permeability transition pore (PTP)", "assay": "CRC assay in CyPD-null mouse liver mitochondria", "assay_type": "biochemical", "procedure,_shortened": "as §1"}, "[7]": {"tested_on": "IMM potential", "assay": "Rhodamine 123 uptake counterscreen", "assay_type": "biochemical", "conditions": "read-out: Rh123 uptake EC50, isolated mouse liver mitochondria", "procedure,_shortened": "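Isolated mouse liver mitochondria took up rhodamine 123 as a read-out of inner-membrane potential. The test compound was applied in a concentration series, and interference with Rh123 uptake was recorded. Values are the average ± SEM of ≥4 experiments.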"}, "[8]": {"tested_on": "mitochondrial permeability transition pore (PTP)", "assay": "Ca2+-induced mitochondrial swelling assay", "assay_type": "biochemical", "conditions": "read-out: mitochondrial swelling EC50; isolated mouse liver mitochondria; 50 μM Ca2+", "procedure,_shortened": "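Mitochondria isolated from mouse liver take up 50 μM Ca2+ to trigger pore-dependent swelling. Swelling is followed across a range of test compound concentrations. Data are the average ± SEM of ≥ 4 experiments.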"}, "[9]": {"assay": "aqueous solubility in 1xPBS", "assay_type": "physicochemical"}, "[10]": {"assay": "BBB PAMPA permeability", "assay_type": "in vitro ADME", "conditions": "pH 7.4"}, "[11]": {"assay": "plasma protein binding, human", "assay_type": "in vitro ADME"}, "[12]": {"assay": "PAMPA permeability", "assay_type": "in vitro ADME", "conditions": "Pe"}, "[13]": {"assay": "plasma stability, human", "assay_type": "in vitro ADME"}, "[14]": {"assay": "hepatic microsome stability, human", "assay_type": "in vitro ADME", "conditions": "liver microsomes, hepatic microsome stability (% remaining after 1 h)"}, "[15]": {"assay": "hepatic microsome stability, mouse", "assay_type": "in vitro ADME", "conditions": "liver microsomes, hepatic microsome stability (% remaining after 1 h)"}, "[16]": {"tested_on": "Fa2N-4 immortalized human hepatocytes", "assay": "toxicity towards Fa2N-4 immortalized human hepatocytes", "assay_type": "cell-based"}, "[17]": {"assay": "toxicity towards Fa2N-4 immortalized human hepatocytes", "assay_type": "cell-based", "conditions": "human, Fa2N-4 immortalized hepatocytes"}, "[18]": {"assay": "plasma stability, mouse", "assay_type": "in vitro ADME"}, "[19]": {"assay": "chemical stability with 5x DTT", "assay_type": "physicochemical"}, "[20]": {"tested_on": "mitochondrial permeability transition pore (PTP)", "assay": "CRC of permeabilized HeLa cells", "assay_type": "cell-based, human", "procedure,_shortened": "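Ca2+ retention capacity was measured in permeabilized HeLa cells, 0.8 million cells per condition. The test compound was applied across a concentration range. Results are expressed as the compound-to-solvent CRC ratio, average ± SEM of ≥4 experiments.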"}, "[21]": {"tested_on": "isolated mouse liver mitochondria", "assay": "mitochondrial respiration in isolated mouse liver mitochondria", "assay_type": "biochemical", "procedure,_shortened": "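Isolated mouse liver mitochondria were treated with the test compound or solvent, and respiration was measured. Results are expressed as respiratory control ratio, reflecting the capacity to generate ATP. Values are the average ± SEM of ≥4 experiments.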"}}, "note": "“And” between values parts separate entries of the source, which are not always exact repeats. Equal entries are not always repeated.", "data": [{"compound": "O=C(Nc1ccc(CN2CCCCC2)cc1)c1cc(Cl)cc(OCc2ccccc2)c1", "note": "[Compound 4, 3-(benzyloxy)-5-chloro-N-(4-(piperidin-1-ylmethyl)phenyl)benzamide]", "values": [{"measurement": "FCCP-stimulated and oligomycin-sensitive respiration (OCR)", "setting": "[1]", "result": "No significant differences"}, {"measurement": "effect on HeLa cell proliferation", "setting": "[2]", "result": "no effect"}, {"measurement": "aqueous stability (1:1 PBS/acetonitrile), % parent remaining after 48 h", "setting": "[3]", "result": 93.4, "unit": "%"}, {"measurement": "fraction unbound at 1 μM", "setting": "[4]", "result": 0.007}, {"measurement": "fraction unbound at 10 μM", "setting": "[4]", "result": 0.017}, {"measurement": "CRC/CRC0 at 12.5 μM", "setting": "[5]; 12.5 μM, compound-to-solvent CRC ratio", "result": "19.5 ± 1.7"}, {"measurement": "maximum CRC ratio relative to CsA-treated mitochondria", "setting": "[5]", "result": "about 4 times"}, {"measurement": "increase in CRC in CyPD-null mouse liver mitochondria", "setting": "[6]", "result": 7, "unit": "fold"}, {"measurement": "EC50", "setting": "[7]", "result": "24.5 ± 1.12", "unit": "µM"}, {"measurement": "EC50", "setting": "[8]", "result": "0.28 ± 0.024", "unit": "µM"}, {"measurement": "solubility", "setting": "[9]; pH 5, aqueous buffer", "result": "22.8 µg/mL and 52.5 µM"}, {"measurement": "solubility", "setting": "[9]; pH 6.2, aqueous buffer", "result": "22.6 µg/mL and 52.1 µM"}, {"measurement": "solubility", "setting": "[9]; pH 7.4, aqueous buffer", "result": "0.64 µg/mL and 1.5 µM"}, {"measurement": "Papp", "setting": "[10]", "result": 113, "unit": "×10⁻⁶ cm/s"}, {"measurement": "fraction unbound at 1 μM", "setting": "[11]", "result": 0.008}, {"measurement": "fraction unbound at 10 μM", "setting": "[11]", "result": 0.008}, {"measurement": "Papp", "setting": "[12]; Donor pH 5.0, Acceptor pH 7.4", "result": 1300, "unit": "×10⁻⁶ cm/s"}, {"measurement": "Papp", "setting": "[12]; Donor pH 6.2, Acceptor pH 7.4", "result": 1340, "unit": "×10⁻⁶ cm/s"}, {"measurement": "remaining at 3 h", "setting": "[13]", "result": 39, "unit": "%"}, {"measurement": "remaining at 1 h", "setting": "[14]; +NADPH", "result": 61, "unit": "%"}, {"measurement": "remaining at 1 h", "setting": "[14]; -NADPH", "result": 67, "unit": "%"}, {"measurement": "remaining at 1 h", "setting": "[15]; +NADPH", "result": 30, "unit": "%"}, {"measurement": "remaining at 1 h", "setting": "[15]; -NADPH", "result": 74, "unit": "%"}, {"measurement": "selectivity, Fa2N-4 LC50 compared to mitochondrial swelling EC50", "setting": "[16]", "result": 114, "unit": "fold"}, {"measurement": "CC50", "setting": "[17]", "result": 32, "unit": "µM"}, {"measurement": "remaining at 3 h", "setting": "[18]", "result": 35, "unit": "%"}, {"measurement": "chemical stability with 5× DTT, % parent remaining after 8 h", "setting": "[19]", "result": 91, "unit": "%"}, {"measurement": "effect on CRC of permeabilized HeLa cells", "setting": "[20]", "result": "concentration-dependent increase"}, {"measurement": "effect on ATP synthesis", "setting": "[21]; 5 μM", "result": "no effect"}, {"measurement": "respiratory control ratios, FCCP-stimulated and oligomycin-sensitive respiration", "setting": "[21]; ≤ 10 μM, isolated mouse liver mitochondria", "result": "No significant differences"}]}]}
